Compound activity as filed in PubChem.
MrgX1 antagonist – human MrgX1 receptor antagonism, primary screen; Q96LB2; MRGX1-HEK293 calcium flux, Fluo-4, BAM8-22 antagonism; stronger effect = lower value; B-score at 10 µM; 1.3% of 310,000 active;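 active means calcium-response B-score plate-corrected more than 3 library SD below zero, starting fluorescence within 5 deviations, no agonist response on first addition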;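 further: peak minus trough fluorescence over baseline after final BAM8-22 challenge near maximal dose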
Target sequence (Q96LB2 whole entry, looked up): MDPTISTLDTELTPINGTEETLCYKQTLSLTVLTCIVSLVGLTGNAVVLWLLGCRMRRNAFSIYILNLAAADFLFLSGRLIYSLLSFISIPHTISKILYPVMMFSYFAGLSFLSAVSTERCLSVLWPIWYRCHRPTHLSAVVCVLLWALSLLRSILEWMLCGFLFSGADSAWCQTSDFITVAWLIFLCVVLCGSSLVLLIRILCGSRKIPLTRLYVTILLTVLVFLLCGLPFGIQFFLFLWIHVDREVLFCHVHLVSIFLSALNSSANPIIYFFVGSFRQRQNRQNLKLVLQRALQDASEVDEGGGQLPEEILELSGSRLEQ
RGS4 inh – human RGS4 inhibition; P49798; B-score at 10 µM; 0.45% of 310,000 active; HEK293 M3R/RGS4 inducible, Fluo-4 calcium flux; stronger effect = higher value; triggered by carbachol at its EC20; AID 463165;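 active means B-score, a plate-corrected calcium signal, over three deviations above library mean, with baseline fluorescence within five deviations of library mean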;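 further: RGS4 expression induced by doxycycline in cells with stable M3 receptor; B-score is computed from the integrated fluorescence ratio over baseline after carbachol; higher B-score means a larger calcium signal and so more RGS4 inhibition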
MrgX1 agonist – agonists of human MrgX1 receptor; Q96LB2; MrgX1-HEK293 cells, Fluo-4 calcium fluorescence, agonist mode; stronger effect = higher value; B-score at 10 µM; 0.44% of 310,000 active; AID 588627;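 active means calcium response B-score plate-corrected fluorescence ratio at least 3 library SD, with starting fluorescence B-score inside 5 SD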
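System: HEK293 cells stably expressing human MrgX1 receptor; Dosing: test compound in the initial addition of three; Schedule: overnight plating, then 30 min 37 °C plus 30 min room-temperature dye loading; Detection: kinetic calcium dye fluorescence, Fluo-4 NW; Controls: per-plate positive and negative controls for Z′ factor.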
MrgX1 allo act – human MrgX1 positive allosteric modulation, primary screen. AID 588675. 0.63% of 310,000 active. MrgX1-HEK293, Fluo-4 calcium flux, FDSS; stronger effect = higher value. Q96LB2. B-score at 10 µM;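 active means plate-corrected calcium response at least 3 library SD above typical, normal starting fluorescence, not activating the receptor alone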;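 further: compound read alongside a low EC10 to EC30 dose of BAM8-22 agonist; peak minus trough fluorescence over baseline measured at the second addition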
RGS4 act – potentiators or activators of RGS4; HEK293 M3R/inducible RGS4, carbachol calcium flux Fluo4; stronger effect = lower value; B-score at 10 µM; 0.92% of 310,000 active;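 active means B-score of the integrated calcium signal more than 4 SD below the library mean, with starting fluorescence not abnormally high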;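 further: negative B-score means reduced calcium response which marks RGS4 activation or potentiation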
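Assay system: HEK293 FlpIn-TREx cells, stable M3R, doxycycline-inducible RGS4 / Probe or stimulus: carbachol, ECmax concentration / Times: overnight RGS4 induction, 30 min dye load 37 °C, 20 min compound RT / Signal: kinetic calcium fluorescence imaging with Fluo4-AM dye, 2 µM / Measure: Agonist-evoked peak-minus-minimum fluorescence over baseline, integrated ratio, B score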
RGS4 activ val – RGS4 activation, validation assay | shares compounds with RGS4 act | HEK293 M3R/RGS4 inducible, carbachol calcium flux Fluo4 | inhibition, % at 10 µM | 89% of 1,100 active | AID 602282;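 active means inhibition above 3 SD of the buffer control wells, cut at about 41% in these data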;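 further: signal is the integrated peak-minus-minimum Fluo4 fluorescence over baseline ratio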
RGS4 act ctr – RGS4 activator counter-screen hit in non-induced cells; shares compounds with RGS4 act; HEK293 M3R non-induced RGS4, Fluo4 calcium flux; after carbachol challenge at its EC90; inhibition, % at 10 µM; 82% of 1,100 active;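 active means inhibition exceeding 3 SD of buffer-only control wells, cut at about 26% in these data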;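 further: percent drop in integrated peak-minus-baseline over baseline Fluo4 ratio after carbachol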
Starred values were filed as active, the others as inactive; i = inactive; x = not tested or not shown. Only some compounds are listed: those with a hit (about 3.5% of all), similar ones and a draw of the others.

SMILES | MrgX1 antagonist | RGS4 inh | MrgX1 agonist | MrgX1 allo act | RGS4 act | RGS4 activ val | RGS4 act ctr
Cc1cccc(C)c1OCC(=O)Nc1ccccc1N1CCCCC1 | i | i | i | 7.4* | i | x | x
C[n+]1cccc2ccc3c(c21)OC(N)=C(C#N)C3c1ccccc1 (stereo not given) | i | i | i | i | -12* | 76* | 84*
CCNC(=O)c1ccccc1SCc1ccccc1 | i | i | i | i | i | x | x
NC(=O)N=Nc1c2[nH]c3ccccc3nc-2c2ccccc12 | i | i | i | i | -8.6* | 56* | 0
Cc1nn(CC(=O)NCCN2CCOCC2)c(=O)c2cc3sccc3n12 | i | i | i | i | i | x | x
Oc1ccc(-c2nc3ccccc3s2)c(O)c1 | i | i | i | i | -7.9* | 0 | 0
CC(C)N(CCO)C(=O)CCc1nnc(Cc2cccc(C(F)(F)F)c2)o1 | i | i | i | i | i | x | x
Cc1ccc(N/C(N)=N/c2nc3c(c(=O)[nH]2)CCCC3)c(C)c1 | i | i | i | i | i | x | x
COc1cc(C)ccc1S(=O)(=O)N1CCN(C23CC4CC(CC(C4)C2)C3)CC1 | i | i | i | i | -8.9* | 92* | 80*
CCOC(=O)c1sc(NC(=O)c2cccs2)cc1C | i | i | i | i | i | x | x
CC(=O)N(C)c1ccc(NC(=O)Nc2ccc(Cl)cc2)cc1 | i | i | i | i | -8.3* | 93* | 68*
COC(=O)c1ccc(NC(=S)Nc2ccccc2)cc1 | i | i | i | i | i | x | x
CCOC(=O)C(=CNc1cc(Cl)c(-c2ccco2)c(Cl)c1)C(=O)OCC | i | i | i | i | -7.8* | 82* | 84*
O=C(CNC1CCCCCC1)Nc1ccc(S(=O)(=O)NC2CC2)cc1 | i | i | i | i | -7.7* | 64* | 84*
O=c1c2cc(Br)ccc2nc2n1CCCCC2 | i | i | i | i | -8.9* | 80* | 30*
O=C(COc1ccc2ccc(=O)oc2c1)NC1CCN(Cc2ccccc2)CC1 | i | i | i | i | i | x | x
O=C(O)c1ccccc1-c1ccccc1C(=O)Nc1ccccc1 | i | i | i | i | i | x | x
O=C(c1cccs1)N1CCCC(c2nc3c(nnn3Cc3c(Cl)cccc3Cl)c(=O)[nH]2)C1 (stereo not given) | i | i | i | i | -8.3* | 52* | 84*
CCOC(=O)c1c(N=CN(C)C)c2cc([N+](=O)[O-])cnc2n1C | i | i | i | i | i | x | x
O=C1c2oc3ccccc3c(=O)c2C(c2cccc(O)c2)N1CCCN1CCOCC1 (stereo not given) | i | i | i | i | -8.9* | 85* | 37*
CC1(C)CC(NC(=O)c2cccc(Cl)c2)CC(C)(C)N1 | i | i | i | i | i | x | x
COc1cc(NC(=O)C(C)Oc2ccccc2)c(OC)cc1NC(=O)c1ccccc1 (stereo not given) | i | i | i | i | i | x | x
c1ccc(Nc2nc(-c3ccccn3)cs2)cc1 | i | i | i | i | i | x | x
CCCc1cc(=O)oc2cc(OC(C)C(=O)NCC3CCC(C(=O)O)CC3)ccc12 (stereo not given) | i | i | i | i | i | x | x
CN(Cc1ccc(F)cc1)S(=O)(=O)c1nnc(NC(=O)c2ccccc2Br)s1 | i | i | i | i | i | x | x
CNCC/C=C1/c2ccccc2CSc2ccccc21 | i | i | i | i | -8.6* | 92* | 86*
Cc1ccc(C(OCC(C)(C)C[N+](C)(C)C)c2ccccc2)cc1 (stereo not given) | i | i | i | i | -11* | 88* | 63*
O=C(Nc1nc2ccccc2[nH]1)NC1CCCCC1 | i | i | i | i | i | x | x
